Legend:
[1] = target: T1, Gonadotropin-releasing hormone receptor (Rattus norvegicus) (UniProt P30969); experiment: In vitro potency to inhibit GnRH-mediated LH secretion by cultured pituitary cells relative to [Ac-delta-Pro1,DFpa2,DTrp36]GnRH.; assay type: functional, cell-based; settings: Pituitary gland cell
T1 sequence (whole entry): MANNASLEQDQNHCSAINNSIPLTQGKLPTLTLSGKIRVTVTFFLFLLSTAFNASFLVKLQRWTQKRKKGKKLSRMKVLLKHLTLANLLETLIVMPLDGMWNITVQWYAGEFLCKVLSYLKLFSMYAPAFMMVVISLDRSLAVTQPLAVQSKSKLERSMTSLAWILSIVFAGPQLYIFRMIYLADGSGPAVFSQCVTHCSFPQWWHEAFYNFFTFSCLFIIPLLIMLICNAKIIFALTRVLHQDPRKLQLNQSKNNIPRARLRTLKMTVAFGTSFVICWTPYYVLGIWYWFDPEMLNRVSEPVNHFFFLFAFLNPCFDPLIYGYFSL
In short: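 Dispersed rat pituitary cells in culture; antagonist inhibition of GnRH-stimulated LH secretion. Potency expressed relative to standard antagonist [Ac-Δ3Pro1,D4FPhe2,DTrp3,6]GnRH taken as 1.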

Rattus norvegicus [2] = organism: Rattus norvegicus; experiment: Effect in the anti ovulatory assay (AOA) in rats expressed as no. of rats ovulating/No of rats treated at 2.5 mg; 3/7; assay type: functional
Rattus norvegicus [3] = organism: Rattus norvegicus; experiment: Effect in the anti ovulatory assay (AOA) in rats expressed as no. of rats ovulating/No of rats treated at 10 mg; 1/6; assay type: functional
Rattus norvegicus [4] = organism: Rattus norvegicus; experiment: Duration of action measured using castrated male rat assay to inhibit luteinizing hormone release.; fully active at 48 hr but not at 72 hr; assay type: functional
Rattus norvegicus [5] = organism: Rattus norvegicus; experiment: Effect in the anti ovulatory assay (AOA) in rats expressed as no. of rats ovulating/No of rats treated at 0.5 mg; 6/6; assay type: functional
Rattus norvegicus [6] = organism: Rattus norvegicus; experiment: Effect in the anti ovulatory assay (AOA) in rats expressed as no. of rats ovulating/No of rats treated at 1.0 mg; 2/10; assay type: functional
[7] = target: T1, Gonadotropin-releasing hormone receptor (Rattus norvegicus); experiment: Duration of action measured using castrated male rat assay to inhibit luteinizing hormone release.; fully active at 72 hr; assay type: functional
Rattus norvegicus [8] = organism: Rattus norvegicus; experiment: Effect in the anti ovulatory assay (AOA) in rats expressed as no. of rats ovulating/No of rats treated at 1.0 mg; 1/8; assay type: functional
Rattus norvegicus [9] = organism: Rattus norvegicus; experiment: Effect in the anti ovulatory assay (AOA) in rats expressed as no. of rats ovulating/No of rats treated at 0.5 mg; 10/14; assay type: functional
Rattus norvegicus [10] = organism: Rattus norvegicus; experiment: Effect in the anti ovulatory assay (AOA) in rats expressed as no. of rats ovulating/No of rats treated at 1.0 mg; 0/7; assay type: functional
Rattus norvegicus [11] = organism: Rattus norvegicus; experiment: Effect in the anti ovulatory assay (AOA) in rats expressed as no. of rats ovulating/No of rats treated at 2.5 mg; 4/4; assay type: functional
Rattus norvegicus [12] = organism: Rattus norvegicus; experiment: Effect in the anti ovulatory assay (AOA) in rats expressed as no. of rats ovulating/No of rats treated at 5.0 mg; 0/6; assay type: functional
Rattus norvegicus [13] = organism: Rattus norvegicus; experiment: Effect in the anti ovulatory assay (AOA) in rats expressed as no. of rats ovulating/No of rats treated at 1.0 mg; 7/8; assay type: functional
Rattus norvegicus [14] = organism: Rattus norvegicus; experiment: Effect in the anti ovulatory assay (AOA) in rats expressed as no. of rats ovulating/No of rats treated at 2.5 mg; 0/6; assay type: functional
Rattus norvegicus [15] = organism: Rattus norvegicus; experiment: Effect in the anti ovulatory assay (AOA) in rats expressed as no. of rats ovulating/No of rats treated at 2.5 mg; 0/6

SMILES: CC(=O)N[C@H](Cc1ccc2ccccc2c1)C(=O)N[C@H](Cc1ccc(Cl)cc1)C(=O)N[C@H](Cc1cccnc1)C(=O)N[C@@H](CO)C(=O)N[C@@H](Cc1ccc(Nc2n[nH]c(N)n2)cc1)C(=O)N[C@H](Cc1ccc(Nc2n[nH]c(N)n2)cc1)C(=O)N[C@@H](CC(C)C)C(=O)N[C@@H](Cc1ccc(CNC(C)C)cc1)C(=O)N1CCC[C@H]1C(=O)N[C@H](C)N
- Relative potency [1]: 1.1
- No. of rats ovulated (Rattus norvegicus [2]): 3

SMILES: CC(=O)N[C@H](Cc1ccc(N)cc1)C(=O)N[C@H](Cc1ccc(Cl)cc1)C(=O)N[C@H](Cc1cccnc1)C(=O)N[C@@H](CO)C(=O)N[C@@H](Cc1ccc(Nc2n[nH]c(N)n2)cc1)C(=O)N[C@H](Cc1ccc(Nc2n[nH]c(N)n2)cc1)C(=O)N[C@@H](CC(C)C)C(=O)N[C@@H](CCCCNC(C)C)C(=O)N1CCC[C@H]1C(=O)N[C@H](C)N
- No. of rats ovulated (Rattus norvegicus [3]): 1

SMILES: CC(=O)N[C@H](Cc1ccc2ccccc2c1)C(=O)N[C@H](Cc1ccc(Cl)cc1)C(=O)N[C@H](Cc1cccnc1)C(=O)N[C@@H](CO)C(=O)N[C@@H](Cc1ccc(NC(=O)CCCCCNc2n[nH]c(N)n2)cc1)C(=O)N[C@H](Cc1ccc(NC(=O)CCCCCNc2n[nH]c(N)n2)cc1)C(=O)N[C@@H](CC(C)C)C(=O)N[C@@H](CCCCNC(C)C)C(=O)N1CCC[C@H]1C(=O)N[C@H](C)N
- Duration of action (Rattus norvegicus [4]): 48 h
- No. of rats ovulated (Rattus norvegicus [5]): 6
- No. of rats ovulated (Rattus norvegicus [6]): 2
- Relative potency [1]: 0.48

SMILES: CC(=O)N[C@H](Cc1ccc2ccccc2c1)C(=O)N[C@H](Cc1ccc(Cl)cc1)C(=O)N[C@H](Cc1cccnc1)C(=O)N[C@@H](CO)C(=O)N[C@@H](Cc1ccc(NC(=O)CCCNc2n[nH]c(N)n2)cc1)C(=O)N[C@H](Cc1ccc(NC(=O)CCCNc2n[nH]c(N)n2)cc1)C(=O)N[C@@H](CC(C)C)C(=O)N[C@@H](CCCCNC(C)C)C(=O)N1CCC[C@H]1C(=O)N[C@H](C)N
- Duration of action [7]: 72 h
- No. of rats ovulated (Rattus norvegicus [8]): 1
- No. of rats ovulated (Rattus norvegicus [9]): 10
- Relative potency [1]: 0.21

SMILES: CC(=O)N[C@H](Cc1ccc2ccccc2c1)C(=O)N[C@H](Cc1ccc(Cl)cc1)C(=O)N[C@H](Cc1cccnc1)C(=O)N[C@@H](CO)C(=O)N[C@@H](Cc1ccc(Nc2n[nH]c(N)n2)cc1)C(=O)N[C@H](Cc1ccc(Nc2n[nH]c(N)n2)cc1)C(=O)N[C@@H](CC(C)C)C(=O)N[C@@H](CCCCNC(C)C)C(=O)N1CCC[C@H]1C(=O)N[C@H](C)N
- Duration of action [7]: 72 h
- No. of rats ovulated (Rattus norvegicus [10]): 0
- Relative potency [1]: 1.3

SMILES: CC(=O)N[C@H](Cc1ccc2ccccc2c1)C(=O)N[C@H](Cc1ccc(Cl)cc1)C(=O)N[C@H](Cc1cccnc1)C(=O)N[C@@H](CO)C(=O)N(C)[C@@H](Cc1ccc(Nc2n[nH]c(N)n2)cc1)C(=O)N[C@H](Cc1ccc(Nc2n[nH]c(N)n2)cc1)C(=O)N[C@@H](CC(C)C)C(=O)N[C@@H](Cc1ccc(CNC(C)C)cc1)C(=O)N1CCC[C@H]1C(=O)N[C@H](C)N
- No. of rats ovulated (Rattus norvegicus [11]): 4
- No. of rats ovulated (Rattus norvegicus [12]): 0

SMILES: CC(=O)N[C@H](Cc1ccc2ccccc2c1)C(=O)N[C@H](Cc1ccc(Cl)cc1)C(=O)N[C@H](Cc1cccnc1)C(=O)N[C@@H](CO)C(=O)N[C@@H](Cc1ccc(N)cc1)C(=O)N[C@H](Cc1ccc(N)cc1)C(=O)N[C@@H](CC(C)C)C(=O)N[C@@H](CCCCNC(C)C)C(=O)N1CCC[C@H]1C(=O)N[C@H](C)N
- Duration of action [7]: 72 h
- Relative potency [1]: 0.74
- No. of rats ovulated (Rattus norvegicus [13]): 7
- No. of rats ovulated (Rattus norvegicus [14]): 0
- No. of rats ovulated (Rattus norvegicus [15]): 0

From ChEMBL document CHEMBL1128434, “Gonadotropin-releasing hormone antagonists: novel members of the azaline B family” (1995)
